In assay [1] the test system is MCF7. Kind of assay: Cytotoxicity against human MCF7 cells assessed as growth inhibition at 50 uM after 48 hrs by SRB assay relative to control. The assay is classed as functional. Particulars: MCF7, 48 h, read-out: GI. Put shortly:
(§1)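 SRB growth-inhibition run in RPMI-1640/10% FBS at 37°C, 5% CO₂. Cell lines were seeded (PC-3 7000, MCF-7 8000, A549 7500, HCT-116 7000/well) and attached 24 h. The treatment series included 50 μM, with 48 h exposure. Cells were cold-TCA fixed and stained with 0.4% SRB. Dye was solubilized in 10 mM Tris pH 10.4 and read at 540 nm against untreated control.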

The test system of assay [2] is PC-3. As to the kind of experiment: Cytotoxicity against human PC3 cells assessed as growth inhibition at 50 uM after 48 hrs by SRB assay relative to control. The settings on record: PC-3, 48 h, read-out: GI. The assay is classed as functional. Put shortly: as §1
Assay [3] concerns A549. Kind of assay: Cytotoxicity against human A549 cells assessed as growth inhibition at 50 uM after 48 hrs by SRB assay relative to control. The assay is classed as functional. The settings on record: A549, 48 h, read-out: GI. The gist of the method:
as §1
(The SRB assay estimates cell density from bound dye.)

Assay [4] deals with HCT-116. Kind of assay: Cytotoxicity against human HCT116 cells assessed as growth inhibition at 50 uM after 48 hrs by SRB assay relative to control. Particulars: HCT-116, 48 h, read-out: GI. The assay is classed as functional. The gist of the method: as §1
The test system of assay [5] is MCF7. As to the kind of experiment: Cytotoxicity against human MCF7 cells assessed as growth inhibition after 48 hrs by SRB assay. The assay is classed as functional, cell-based. Particulars: MCF7, 48 h. Put shortly:
(§2)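 Cells were grown in RPMI-1640 with 10% FBS and penicillin/streptomycin at 37°C, 5% CO₂. Seeding was PC-3 7000, MCF-7 8000, A549 7500 and HCT-116 7000 cells/well, with 24 h attachment. Cells were exposed to 1, 5, 10, 30 and 50 μM for 48 h, with a 5-fluorouracil reference. Cells were TCA-fixed (1 h, 4°C) and stained with 0.4% SRB. Bound dye was dissolved in 10 mM Tris pH 10.4 and read at 540 nm. IC50 came from the concentration-response.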

The test system of assay [6] is A549. Kind of assay: Cytotoxicity against human A549 cells assessed as growth inhibition after 48 hrs by SRB assay. The assay is classed as functional, cell-based. The settings on record: A549, 48 h. The gist of the method:
as §2

Assay [7] deals with PC-3. As to the kind of experiment: Cytotoxicity against human PC3 cells assessed as growth inhibition after 48 hrs by SRB assay. The assay is classed as functional, cell-based. The settings on record: PC-3, 48 h. The gist of the method: as §2
Assay [8] concerns HCT-116. Kind of assay: Cytotoxicity against human HCT116 cells assessed as growth inhibition after 48 hrs by SRB assay. The assay is classed as functional, cell-based. Particulars: HCT-116, 48 h. The gist of the method:
as §2

Turning to `COc1cc2c(cc1CC=C(C)C)[C@H](O)C[C@@H](c1ccc(O)cc1)O2`, the inhibition of growth at 50 µM in assay [1] was determined as 49%; in assay [2], 13%; in assay [3] it was 48%; in assay [4], 37%.
In the same order, the values of `COc1ccc([C@@H]2C/C(=N/OCc3cn(-c4cccc(CO)c4)nn3)c3cc(CC=C(C)C)c(OC)cc3O2)cc1` are 42%, 34%, 43% and 27%.
As to `COc1cc2c(cc1CC1OC1(C)C)C(=O)C[C@@H](c1ccc(O)cc1)O2` (stereo partly drawn), the inhibition of growth at 50 µM came to 98% in assay [1], 92% in assay [2], 79% in assay [3] and 97% in assay [4]. Besides, the IC50 in assay [5] turned out to be 30.9 µM; in assay [6], 29.8 µM; in assay [7], 27.4 µM; in assay [8], 29 µM.
Take `COc1cc2c(cc1CCC(C)C)C(=O)C[C@@H](c1ccc(O)cc1)O2`: the inhibition of growth at 50 µM came out at 81% in assay [1], 78% in assay [2], 75% in assay [3] and 77% in assay [4]. Further, the IC50 in assay [5] was 34.5 µM; in assay [6], 30.5 µM; in assay [7], 36.3 µM; in assay [8], 34.3 µM.
Take `CCCCOc1ccc([C@@H]2CC(=O)c3cc(CC=C(C)C)c(OC)cc3O2)cc1`: the inhibition of growth at 50 µM in assay [1] came out at 57%; in assay [2] it was 48%; in assay [3], 37%; in assay [4], 60%.
In the same order, the values of `COc1ccc([C@@H]2C/C(=N/OCc3cn(-c4ccc(Cl)cc4C)nn3)c3cc(CC=C(C)C)c(OC)cc3O2)cc1` are 37%, 49%, 35% and 20%.
As to `COc1ccc([C@@H]2C/C(=N/OCc3cn(-c4ccc(C#N)cc4)nn3)c3cc(CC=C(C)C)c(OC)cc3O2)cc1`, the inhibition of growth at 50 µM in assay [1] worked out at 40%; in assay [2] it was 50%; in assay [3], 42%; in assay [4], 50%.
Consider `COc1cc(O)c(C(=O)/C=C/c2ccc(O)cc2)cc1CC=C(C)C`, for which the inhibition of growth at 50 µM in assay [1] was determined as 73%; in assay [2], 44%; in assay [3], 68%; in assay [4] it was 63%.
Regarding `COc1ccc([C@@H]2C/C(=N/OCc3cn(-c4ccc(O)cc4)nn3)c3cc(CC=C(C)C)c(OC)cc3O2)cc1`, the inhibition of growth at 50 µM came to 63% in assay [1], 64% in assay [2], 52% in assay [3] and 65% in assay [4].
Regarding `COc1cc2c(cc1CC=C(C)C)/C(=N/O)C[C@@H](c1ccc(O)cc1)O2`, the inhibition of growth at 50 µM came out at 93% in assay [1], 81% in assay [2], 80% in assay [3] and 99% in assay [4]. Besides, the 50% inhibitory concentration (IC50) was determined as 23.6 µM in assay [5], 11.4 µM in assay [6], 31.6 µM in assay [7] and 29.7 µM in assay [8].
`C#CCOc1ccc([C@@H]2CC(=O)c3cc(CC=C(C)C)c(OC)cc3O2)cc1`: the inhibition of growth at 50 µM in assay [1] worked out at 68%; in assay [2] it was 52%; in assay [3], 53%; in assay [4], 75%.
In the same order, the values of `COc1ccc([C@@H]2C/C(=N/OCc3cn(-c4ccc(C(=O)c5ccccc5)cc4)nn3)c3cc(CC=C(C)C)c(OC)cc3O2)cc1` are 41%, 40%, 34% and 52%.
For the molecule `COc1cc2c(cc1CC=C(C)C)/C(=N/NC(N)=O)C[C@@H](c1ccc(O)cc1)O2`, the inhibition of growth at 50 µM was 93% in assay [1], 67% in assay [2], 77% in assay [3] and 87% in assay [4]. The half-inhibitory concentration (IC50) in assay [5] is 19.5 µM; in assay [6], 25.3 µM; in assay [7], 27.7 µM; in assay [8], 24.3 µM.
For the molecule `COc1ccc([C@@H]2C/C(=N/OCc3cn(-c4cccnc4Cl)nn3)c3cc(CC=C(C)C)c(OC)cc3O2)cc1`, the inhibition of growth at 50 µM was found to be 35% in assay [1], 44% in assay [2], 58% in assay [3] and 47% in assay [4].
With `COc1ccc([C@@H]2C/C(=N/OCc3cn(-c4ccc(NC(=O)c5ccccc5)cc4)nn3)c3cc(CC=C(C)C)c(OC)cc3O2)cc1`, the inhibition of growth at 50 µM is 4% in assay [1], 22% in assay [2], 31% in assay [3] and 8% in assay [4].
In the same order, the values of `COc1ccc([C@@H]2C/C(=N/O)c3cc(CC=C(C)C)c(OC)cc3O2)cc1` are 63%, 45%, 66% and 47%.
Regarding `COc1ccc([C@@H]2C/C(=N/OCc3cn(-c4ccc(NC(C)=O)cc4)nn3)c3cc(CC=C(C)C)c(OC)cc3O2)cc1`, the inhibition of growth at 50 µM in assay [1] was determined as 0%; in assay [2], 2%; in assay [3] it was 19%; in assay [4], 6%.
In the same order, the values of `COc1cc2c(cc1CC=C(C)C)C(=O)C[C@@H](c1ccc(Oc3cccc([N+](=O)[O-])c3)cc1)O2` are 53%, 21%, 37% and 46%.
In the same order, the values of `COc1ccc([C@@H]2C/C(=N/OCc3cn(-c4cc(OC)c(OC)c(OC)c4)nn3)c3cc(CC=C(C)C)c(OC)cc3O2)cc1` are 45%, 36%, 28% and 29%.
In the same order, the values of `COc1cc2c(cc1CC=C(C)C)C(=O)C[C@@H](c1ccc(Oc3ccc(F)cc3)cc1)O2` are 37%, 19%, 27% and 29%.
Consider `CCOc1ccc([C@@H]2CC(=O)c3cc(CC=C(C)C)c(OC)cc3O2)cc1`, for which the inhibition of growth at 50 µM is 57% in assay [1], 60% in assay [2], 37% in assay [3] and 65% in assay [4].
In the case of `COc1cc2c(cc1CC=C(C)C)C(=O)C[C@@H](c1ccc(Oc3ccc(Br)cc3)cc1)O2`, the inhibition of growth at 50 µM in assay [1] stood at 68%; in assay [2] it was 55%; in assay [3], 72%; in assay [4] it was 76%.
In the same order, the values of `COc1ccc([C@@H]2CC(=O)c3cc(CC=C(C)C)c(OC)cc3O2)cc1` are 65%, 58%, 45% and 68%.
Take `COc1cc2c(cc1CC=C(C)C)C(=O)C[C@@H](c1ccc(Oc3ccccc3)cc1)O2`: the inhibition of growth at 50 µM in assay [1] is 69%; in assay [2], 53%; in assay [3] it was 46%; in assay [4], 76%.
Turning to `C#CCO/N=C1/C[C@@H](c2ccc(OC)cc2)Oc2cc(OC)c(CC=C(C)C)cc21`, the inhibition of growth at 50 µM in assay [1] stood at 61%; in assay [2] it was 41%; in assay [3] it was 64%; in assay [4], 65%.
In the same order, the values of `CCCOc1ccc([C@@H]2CC(=O)c3cc(CC=C(C)C)c(OC)cc3O2)cc1` are 60%, 54%, 43% and 63%.
As to `COc1ccc([C@@H]2C/C(=N/OCc3cn(-c4ccccc4CO)nn3)c3cc(CC=C(C)C)c(OC)cc3O2)cc1`, the inhibition of growth at 50 µM in assay [1], in assay [2], in assay [3] and in assay [4] was 100% throughout. For the same molecule, the half-inhibitory concentration (IC50) in assay [5] came to 23.4 µM; in assay [6], 30.7 µM; in assay [7], 26.6 µM; in assay [8], 29.9 µM.

In general, IC50 refers to the midpoint of a concentration-inhibition curve.

For the origin of these results see ChEMBL document CHEMBL4145481, “Synthesis and biological evaluation of novel bavachinin analogs as anticancer agents” (Eur J Med Chem, 2018).
